In ChEMBL document CHEMBL3244424, “Potential anticancer agents. 17. Analogues of methotrexate with a tripeptide side chain” (J Med Chem, 1978):

Legend:
[1] = Toxicity in Wistar rat administered as single dose; format: organism-based; conditions: in vivo
L1210 [2] = assay: Antitumor activity against mouse L1210 cells allografted in BDF1 mouse assessed as increase in life span at 50 mg/kg administered 6 times starting 24 hrs post challenge relative to control; format: functional; conditions: L1210, 24 h
Outline: (§1)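 L1210 leukemia cells, 10^6, inoculated ip; dosing started 24 h after inoculation, given daily as an aqueous solution at pH 8.0-8.4. Survival of treated versus control mice was read out as %ILS = (T/C − 1) × 100.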

L1210 [3] = assay: Antitumor activity against mouse L1210 cells allografted in BDF1 mouse assessed as increase in life span at 40 mg/kg administered 10 times starting 24 hrs post challenge relative to control; format: functional; conditions: L1210, 24 h; outline: as §1
W256 [4] = assay: Antitumor activity against […] cells allografted in rat assessed as tumor growth inhibition at 60 mg/kg administered 14 times starting 7 days post challenge relative to control; conditions: W256, 7 days, read-out: TGI
L1210 [5] = assay: Antitumor activity against mouse L1210 cells allografted in BDF1 mouse assessed as increase in life span at 33 mg/kg administered 6 times starting 24 hrs post challenge relative to control; format: functional; conditions: L1210, 24 h; outline: as §1
W256 [6] = assay: Antitumor activity against […] cells allografted in rat assessed as tumor growth inhibition at 18 mg/kg administered 13 times starting 7 days post challenge relative to control; conditions: W256, 7 days, read-out: TGI
L1210 [7] = assay: Antitumor activity against mouse L1210 cells allografted in BDF1 mouse assessed as increase in life span at 100 mg/kg administered 8 times starting 24 hrs post challenge relative to control; format: functional; conditions: L1210, 24 h; outline: as §1
W256 [8] = assay: Antitumor activity against […] cells allografted in rat assessed as tumor growth inhibition at 100 mg/kg administered 13 times starting 7 days post challenge relative to control; conditions: W256, 7 days, read-out: TGI
L1210 [9] = assay: Antitumor activity against mouse L1210 cells allografted in BDF1 mouse assessed as increase in life span at 100 mg/kg administered 6 times starting 24 hrs post challenge relative to control; format: functional; conditions: L1210, 24 h; outline: as §1
L1210 [10] = assay: Antitumor activity against mouse L1210 cells allografted in BDF1 mouse assessed as increase in life span at 50 mg/kg administered 8 times starting 24 hrs post challenge relative to control; format: functional; conditions: L1210, 24 h; outline: as §1
L1210 [11] = assay: Antitumor activity against mouse L1210 cells allografted in BDF1 mouse assessed as increase in life span at 100 mg/kg administered 7 times starting 24 hrs post challenge relative to control; format: functional; conditions: L1210, 24 h; outline: as §1

## CC(NC(=O)c1ccc(N(C)Cc2cnc3nc(N)nc(N)c3n2)cc1)C(=O)NC(CCC(=O)O)C(=O)O (stereo not given)
[1]
  LD50: 500 mg/kg
L1210 [2]
  ILS at 50 mg/kg: 19%

## Nc1nc(N)c2nc(CNc3ccc(C(=O)NCC(=O)NC(CC(=O)O)C(=O)O)cc3)cnc2n1.O (stereo not given)
[1]
  LD50: 200 mg/kg
L1210 [3]
  ILS at 40 mg/kg: 69%
W256 [4]
  inhibition in vivo at 60 mg/kg: 55%

## Nc1nc(N)c2nc(CNc3ccc(C(=O)NCC(=O)NC(CCC(=O)O)C(=O)O)cc3)cnc2n1.O (stereo not given)
[1]
  LD50: 400 mg/kg
L1210 [5]
  ILS at 33 mg/kg: 14%
W256 [6]
  inhibition in vivo at 18 mg/kg: 30%

## CN(Cc1cnc2nc(N)nc(N)c2n1)c1ccc(C(=O)NCC(=O)NC(CC(=O)O)C(=O)O)cc1.O (stereo not given)
[1]
  LD50: 500 mg/kg
L1210 [7]
  ILS at 100 mg/kg: 40%
W256 [8]
  inhibition in vivo at 100 mg/kg: 41%

## CN(Cc1cnc2nc(N)nc(N)c2n1)c1ccc(C(=O)NCC(=O)NC(CCC(=O)O)C(=O)O)cc1.O (stereo not given)
[1]
  LD50: 830 mg/kg
L1210 [7]
  ILS at 100 mg/kg: 0%

## CN(CC(=O)NC(CCC(=O)O)C(=O)O)C(=O)c1ccc(N(C)Cc2cnc3nc(N)nc(N)c3n2)cc1.O (stereo not given)
[1]
  LD50: 1000 mg/kg
L1210 [9]
  ILS at 100 mg/kg: 0%

## CC(C)C[C@H](NC(=O)c1ccc(N(C)Cc2cnc3nc(N)nc(N)c3n2)cc1)C(=O)NC(CCC(=O)O)C(=O)O (stereo not given in full)
[1]
  LD50: 500 mg/kg
L1210 [10]
  ILS at 50 mg/kg: 0%

## CN(Cc1cnc2nc(N)nc(N)c2n1)c1ccc(C(=O)N[C@@H](Cc2ccccc2)C(=O)NC(CC(=O)O)C(=O)O)cc1.O (stereo not given in full)
[1]
  LD50: 1000 mg/kg
L1210 [11]
  ILS at 100 mg/kg: 0%

## CN(Cc1cnc2nc(N)nc(N)c2n1)c1ccc(C(=O)N[C@@H](Cc2ccccc2)C(=O)NC(CCC(=O)O)C(=O)O)cc1.O (stereo not given in full)
[1]
  LD50: 500 mg/kg
